# Screens deposited in PubChem BioAssay by several laboratories.
# TPT1 inhibitor: Candida albicans TPT1 enzyme inhibitors, primary screen, biochemical, fluorescence polarization | tRNA 2'-phosphotransferase TPT1 (Candida albicans SC5314) | AID 1962, 2009 | 300,000 compounds, 0.81% hits | recombinant caTPT1, FP RNA substrate dephosphorylation | inhibition, % at 5 µM;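 active means inhibition above the mean of all tested compounds plus 3 SD, set per screening campaign, cut at about 24% in these data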;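 further: plate controls were DMSO alone for no effect and ferristatin control at 100 nM for full effect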
# CSN inh: inhibitors of CSN-mediated cullin deneddylation, primary screen, biochemical, fluorescence polarization, uHTS; Purified CSN, SCF-Nedd8-OG deneddylation; COP9 signalosome complex subunit 5 (Homo sapiens), Q92905; 360,000 compounds, 0.38% hits; inhibition, % at 12.5 µM;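 active means pattern-corrected inhibition above about 35%, with an unprinted fluorescence ratio check between 0.5 and 1.5, limit read from the data, passing the limit was not always enough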;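 further: 0% = enzyme with substrate and 100% = substrate without enzyme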
#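 Test system: Human Csn5 produced in HEK293T cells | Compound: 12.5 µM single point | Times: 90 min, room temperature | Signal: Fluorescence polarization readout | Read-out basis: % inhibition of substrate cleavage by Csn5 | Controls: no-enzyme wells high, enzyme-with-substrate wells low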
# HNF4A DNA FP: change in binding of human HNF4A to DNA, primary screen, biochemical, fluorescence polarization, FITC-DNA | Hepatocyte nuclear factor 4-alpha (Homo sapiens), P41235 | 1 h | activity change, % at 10 µM | 360,000 compounds, 0.3% hits | AID 1224865, 2016; in the data active means activity change above about 30%, passing the limit was not always enough
# Target sequence (P41235 whole entry, looked up): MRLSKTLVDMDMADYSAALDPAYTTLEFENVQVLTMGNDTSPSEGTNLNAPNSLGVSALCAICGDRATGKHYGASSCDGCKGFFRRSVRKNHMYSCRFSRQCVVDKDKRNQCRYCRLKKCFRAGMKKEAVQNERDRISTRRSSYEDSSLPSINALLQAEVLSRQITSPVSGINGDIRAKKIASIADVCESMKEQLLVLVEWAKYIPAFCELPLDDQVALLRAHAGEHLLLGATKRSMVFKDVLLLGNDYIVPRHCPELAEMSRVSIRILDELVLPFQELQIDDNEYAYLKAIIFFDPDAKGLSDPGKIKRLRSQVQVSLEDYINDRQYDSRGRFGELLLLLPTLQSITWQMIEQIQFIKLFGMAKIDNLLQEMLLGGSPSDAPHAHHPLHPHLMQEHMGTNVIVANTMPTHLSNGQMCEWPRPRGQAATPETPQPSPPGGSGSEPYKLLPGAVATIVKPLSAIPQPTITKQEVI
# NR1D1 modulator: modulators of Rev-erb alpha DNA binding, primary screen, biochemical, FITC-DNA, fluorescence polarization, uHTS. Nuclear receptor subfamily 1 group D member 1 (Homo sapiens), P20393. Rev-erbα–FITC-DNA binding, 90 min. activity, % at 10 µM. 370,000 compounds, 0.79% hits. AID 1259318, 2017;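 active means activity above about 14%, limit read from the data; passing the limit was not always enough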;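 further: 0% = DMSO wells with 35 nM protein and 100% = DMSO wells with 750 nM protein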
# Rev-erbA confirm: modulators of Rev-erb alpha DNA binding, confirmation, biochemical, FITC-DNA, fluorescence polarization, single point; shares compounds with NR1D1 modulator; 90 min; 3,000 compounds, 61% hits; activation, % at 25 µM;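 active means activation at or above a set limit, or at least 3 SD above the negative control mean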;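 further: 0% = 35 nM protein with DMSO and 100% = 750 nM protein high control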
# RORg counter: modulation of RORgamma DNA binding, dose response, counter-screen for Rev-erb alpha modulator project, biochemical, fluorescence polarization, FITC-DNA | shares compounds with NR1D1 modulator | IC50, µM | AID 1259320, 2017 | purified RORgamma protein-FITC-DNA binding | 910 compounds, 8% hits;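 active means Compounds whose fitted half-maximal concentration for disrupting protein-DNA binding is below 10 micromolar; the record names Rev-erb in its text, so the target is in doubt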
# Active calls of the source: *; i = inactive; · = not tested or not shown. Shown are actives, neighbours in structure and some others; about 1.7% of the full set was active somewhere.
SMILES,TPT1 inhibitor,CSN inh,HNF4A DNA FP,NR1D1 modulator,Rev-erbA confirm,RORg counter
CN(CC(=O)Nc1ccccc1C(F)(F)F)C(=O)CCc1nc2sc3c(c2c(=O)[nH]1)CCCC3,7,10,3,30*,22*,·
c1ccc(COCCc2cn(Cc3ccccc3)c3ccccc23)cc1,·,·,·,-4,·,·
CCOc1ncccc1C(=O)Nc1ccc(Cl)c(S(=O)(=O)N2CCCC2)c1,-5,0,2,33*,19*,·
CNc1c2cccc(C)c2nc2c(C(=O)NCCN(C)C)cccc12,·,-43,-126,15*,8,·
CS(=O)(=O)c1ccc2nc(NC(=O)c3ccccc3Cl)sc2c1,·,-4,-2,2,·,·
Cc1cccc(N=C2NC(=O)/C(=C\c3cccs3)S2)c1,4,3,0,2,·,·
O=C(COc1ccc2c(-c3ccccc3)cc(=O)oc2c1)Nc1ccc(CN2CCOCC2)cc1,0,-3,2,-25,·,·
O=C(CN1C(=O)NC(Cc2ccccc2)C1=O)Nc1ccc(OC(F)(F)F)cc1 (centres undefined),·,2,-2,14*,-7,·
CC1CN(C(=O)/C=C/c2ccccc2[N+](=O)[O-])CC(C)O1 (centres undefined),-2,-1,5,18*,-4,·
CCCCNC(=O)Cn1cnc2sc(C(=O)OCC)c(C)c2c1=O,-1,4,4,35*,8,·
CNC(C)[C@@H]1CC[C@@H](N)[C@@H](O[C@@H]2[C@H](O)[C@@H](O[C@@H]3OC[C@](C)(O)[C@H](NC)[C@H]3O)[C@H](N)C[C@@H]2N)O1 (some centres undefined),·,·,·,-2,·,·
CCOC(=O)c1sc(NC(=O)c2ccc(Cl)s2)cc1C,-5,-3,3,16*,12*,·
Cc1ccc(OC2CCN(C(=O)[C@@H](Cc3ccccc3)NC(=O)[C@H]3O[C@@H](n4ccc(=O)[nH]c4=O)[C@H](O)[C@@H]3O)CC2)cc1,·,·,·,-3,·,·
COC(=O)c1cc2c(c3c4ccccc4n(S(=O)(=O)c4ccc(C)cc4)c13)C(=O)N(CC(C)C)C2,·,·,·,0,·,·
Cc1ccc(C)c(OCc2nnc(NC(=O)c3ccc4c(c3)OCO4)s2)c1,1,-3,1,30*,10,·
CC(=C\C=O)/C(C)=C/CC[C@@H]1O[C@@H]2C[C@@H]3O[C@](C)(C[C@H]4C[C@H](O)[C@@H]5O[C@@H]6C[C@H](O)[C@@H](C)O[C@@]6(C)CC[C@H]5O4)[C@@H](O)CC[C@@]3(C)O[C@H]2[C@@H](O)[C@@H]1C,·,·,·,1,·,·
O=C(CSc1nnc(-c2cccs2)n1-c1ccccc1)N1CCCc2ccccc21,0,5,1,110*,101*,i
Cc1ccc(C(c2sc3nc(C)nn3c2O)N2CCN(CCO)CC2)cc1 (centres undefined),-4,6,1,17*,6,·
COc1ccccc1-c1ccc2c(c1)C(C)(Cc1cc(Cl)ccc1C(F)(F)F)C(=O)N2 (centres undefined),·,4,0,43*,62*,i
Cc1ccccc1C(=O)N(C)[C@H]1C[C@H]2c3[nH]c4c(-c5ccccc5)cccc4c3CCN2C(=O)[C@H]1[C@H](C)O,·,·,·,13*,2,·
O=CN1CCN(C(=O)C2CCN(c3ncnc4c3sc3cccc(F)c34)CC2)CC1,·,·,·,5,·,·
COc1cccc(CNC(=O)[C@H]2CCCN2C(=O)[C@H]2CCCN2C(=O)N2CCCCC2)c1,·,·,·,-8,·,·
Cc1ccc(OC(=O)N(C)C[C@H]2OCc3cn(nn3)CCCC(=O)N([C@@H](C)CO)C[C@@H]2C)cc1,·,·,·,5,·,·
COc1ccccc1CNC(=O)N(CCc1c(C)[nH]c2ccccc12)Cc1cccs1,·,·,·,-5,·,·
O=C(NCC1CCCO1)c1nn2c(C(F)(F)F)cc(-c3cccs3)nc2c1Br (centres undefined),1,2,15,26*,18*,·
SMILES,TPT1 inhibitor,CSN inh,HNF4A DNA FP,NR1D1 modulator,Rev-erbA confirm,RORg counter
C#Cc1cccc(N2C(=O)C3C4C=CC(C3C2=O)C2C(=O)N(c3cccc(C#C)c3)C(=O)C42)c1 (centres undefined),·,-2,-1,-4,·,·
O=c1ccc(-c2ccc(S(=O)(=O)N3CCN(c4ccccc4)CC3)o2)n[nH]1,3,7,2,120*,62*,>40
O=C(O)c1ccc(N2C(=O)CC(SC(=Nc3ccccc3)Nc3ccccc3)C2=O)cc1 (centres undefined),-1,-3,-2,-6,·,·
OCC1COC(c2ccccc2)=N1 (centres undefined),·,·,·,2,·,·
C[C@@H]1CN([C@@H](C)CN(C)C)C(=O)c2cc(NC(=O)Nc3ccccc3)ccc2O[C@@H](C)CCCCO[C@H]1CN(C)S(=O)(=O)c1ccc(F)cc1,·,·,·,9,·,·
Cc1cc(NC(=O)c2cc(-c3ccccn3)nc3ccccc23)no1,0,-2,-2,0,·,·
COc1ccc(CC(=O)Nc2nn(C)c3nc4c(C)cccc4cc23)cc1,-1,-2,4,28*,11,·
CC(C)(C)c1nc(SCC(=O)Nc2ccc(N3CCOCC3)cc2)c2ccccc2n1,1,0,-3,53*,17*,·
COc1ccc(-c2cc(C3CC3)nc(SCC(=O)c3cccs3)c2C#N)cc1,4,2,3,88*,110*,>40
Nc1ccccc1SCC(=O)N1CCc2ccccc21,-3,7,-2,-1,·,·
COc1cccc(-c2cccc3c4c([nH]c23)[C@@H]2C[C@H]3[C@@H](C(=O)N2CC4)[C@H](C)ON3C)c1,·,·,·,0,·,·
Cc1ccc2c(c1)c(/C=C/c1cc[n+](C)cc1)c(C)n2C,·,69,180,280*,224*,i
Cc1ncc(C[n+]2csc(CCOP(=O)(O)OP(=O)(O)O)c2C)c(N)n1,·,·,·,-3,·,·
Cc1nc2ccc3nc(NC(=O)c4ccc5c(c4)OCCO5)sc3c2s1,10,9,6,78*,39*,>40
COC(=O)C1CN(C2CC2)CCS(=O)(=O)N1Cc1cn(Cc2ccc(F)cc2)nn1 (centres undefined),·,·,·,-6,·,·
CC(OC(=O)c1cc(Br)ccc1O)C(=O)NCc1ccc2c(c1)OCO2 (centres undefined),-2,7,1,35*,23*,·
CC1(C)O[C@@H]2CC3C4C[C@H](F)C5=CC(=O)CC[C@]5(C)C4[C@@H](O)C[C@]3(C)[C@]2(C(=O)CO)O1 (some centres undefined),·,·,·,-4,·,·
O=c1c(CN2CCN(Cc3ccccc3F)C(CCO)C2)coc2ccccc12 (centres undefined),1,0,3,-1,·,·
COc1cc(NC(=O)c2ccc(-c3cn[nH]c3)c3ccoc23)cc(OC)c1OC,·,1,-2,-3,·,·
S=C(Nc1ccc(Cl)c(Cl)c1)Nc1nnc(-c2ccncc2)s1,·,·,·,-24,·,·
COc1ccc2nc(SCC(=O)N3CC(=O)Nc4ccccc43)c(C#N)cc2c1,11,6,6,-3,·,·
COc1ccc2c(C)cc(SCC(=O)Nc3cccnc3Cl)nc2c1,-3,10,-1,59*,69*,i
Cc1c(N=C2N=C(NC(=O)c3ccc(F)cc3)c3ccccc32)c(=O)n(-c2ccccc2)n1C,15,-103,75*,92*,51*,·
